The record followed here is ChEMBL document CHEMBL1153081, “Antimalarial acridines: synthesis, in vitro activity against P. falciparum and interaction with hematin” (Bioorg Med Chem, 2009).

Data set [1] can be described thus: Binding affinity to synthetic hematin by spectrophotometry. In outline: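 Monomeric hematin solution: hematin in 0.1 M NaOH with DMSO and 0.02 M sodium phosphate buffer (pH 6.0), made up with water. Drug and hematin were mixed at 10 molar ratios. Complex stoichiometry and dissociation constant Kd were determined by spectrophotometric methods.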
Data set [2] concerns KB. Nature of the data set: Cytotoxicity against human KB cells after 72 hrs by MTS assay. It counts as cell-based. In outline: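 KB cells were grown in D-MEM with 10% fetal calf serum, penicillin, streptomycin and fungizone, under 5% CO2. They were seeded at 650 cells/well and dosed 24 h later with compounds in DMSO, from 0.5 nM upward; controls got DMSO (1% final). MTS was added for 3 h at 37 °C and absorbance read at 490 nm as % of control. IC50 came from separate duplicate experiments.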
(In general: Formazan colour is commonly taken as a measure of viable cells.)

A short description of data set [3]: Selectivity index, ratio of IC50 for human KB cells to IC50 for chloroquine-resistant Plasmodium falciparum FCR3/Gambia. It counts as toxicity, cell-based. To be noted: read-out: Ratio IC50. In outline: (§1)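 SI is the ratio of the KB-cell IC50 to the parasite [3H]hypoxanthine IC50 for the given strain. KB cells were grown in D-MEM with 10% FCS and antibiotics under 5% CO2 and plated at 650 cells/well. After 24 h they were treated with compounds in DMSO (0.5 nM to 10 µM; 1% DMSO final) for 72 h. MTS was then added for 3 h at 37 °C and A490 was read against controls. IC50 runs were done in separate duplicate.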

Data set [4] can be described thus: Selectivity index, ratio of IC50 for human KB cells to IC50 for chloroquine-sensitive Plasmodium falciparum 3D7. To be noted: read-out: Ratio IC50. Type of data set: toxicity, cell-based. A digest of the protocol: as §1
Data set [5] is described as follows: Selectivity index, ratio of IC50 for human KB cells to IC50 for chloroquine-resistant Plasmodium falciparum W2. It counts as toxicity, cell-based. To be noted: read-out: Ratio IC50. A digest of the protocol: as §1
Data set [6] is described as follows: Selectivity index, ratio of IC50 for human KB cells to IC50 for chloroquine-resistant Plasmodium falciparum Bre1. To be noted: read-out: Ratio IC50. It counts as toxicity, cell-based. A digest of the protocol: as §1
Data set [7] in a line: Inhibition of beta-hematin formation after 18 hrs. It counts as functional. A digest of the protocol:
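Modified BHIA: 8 mM hemin in DMSO (0.4 µmol per tube) was mixed with compounds in DMSO or DMSO/MeOH (1:1) at 0–10 molar equivalents to hemin, in triplicate. Acetate buffer held pH 5, and water-only controls were run. Hematin was quantified after serial dilution in 0.1 M NaOH, by absorbance at 405 nm. IC50 was taken as the concentration inhibiting crystallization by 50%.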

Data set [8] in a line: Dissociation constant, pKa by spectrophotometry. Type of data set: physicochemical.
The test system of data set [9] is Plasmodium falciparum. Nature of the data set: Antiplasmodial activity against chloroquine-resistant Plasmodium falciparum W2 assessed as inhibition of [3H]hypoxanthine incorporation. It counts as functional, organism-based.
Data set [10] concerns Plasmodium falciparum. Nature of the data set: Antiplasmodial activity against chloroquine-sensitive Plasmodium falciparum 3D7 assessed as inhibition of [3H]hypoxanthine incorporation. It counts as functional, organism-based.
The subject of data set [11] is Plasmodium falciparum. Nature of the data set: Antiplasmodial activity against chloroquine-resistant Plasmodium falciparum Bre1 assessed as inhibition of [3H]hypoxanthine incorporation. It counts as functional, organism-based.
Data set [12] deals with Plasmodium falciparum. Nature of the data set: Antiplasmodial activity against chloroquine-resistant Plasmodium falciparum FCR3/Gambia assessed as inhibition of [3H]hypoxanthine incorporation. It counts as functional, organism-based. The settings on record: FCR-3/Gambia.

As usually defined, the Kd is the constant that tells how readily two partners part at equilibrium. The term IC50 denotes the concentration at which inhibition is half-maximal. For orientation: pKa means the negative logarithm of the acid dissociation constant. Read a high pKa as a weaker acid or stronger base.

For `COc1ccc2nc3cc(Cl)ccc3c(NCCCCCCN)c2c1`, in data set [1], the dissociation constant Kd turned out to be 4.4 µM. For the same molecule, the IC50 came to 0.7 µM in data set [2] and 400 µM in [7]. Moreover, the selectivity ratio in data set [3] amounted to 3.5; in data set [4], 5.4; in data set [5], 3.9; in [6], 4.1. In data set [8], this molecule returned a pKa of 9.2.

`COc1ccc2nc3cc(Cl)ccc3c(NCCCCN)c2c1`: in [1], the Kd is 8.1 µM. The IC50 amounted to 0.6 µM in data set [2]; 0.25 µM in data set [9]; 0.067 µM in data set [10]; 0.3 µM in data set [11]; 0.25 µM in data set [12]; 1000 µM in [7]. Further, the selectivity ratio in [3] was 2.4; in data set [4] it was 8.9; in data set [5], 2.4; in [6], 2. This molecule registered a pKa in [8] of 9.1.

`CCCCCCCNc1c2ccc(Cl)cc2nc2ccc(OC)cc12` came in with a Kd in data set [1] of 5.4 µM. In addition, the IC50 in data set [2] was determined as 0.85 µM; in data set [9] it was 27.2 µM; in data set [10], 18.1 µM; in data set [11], 16.3 µM; in [12], 14.6 µM; in [7], 1500 µM. The selectivity ratio was found to be 0.06 in [3], 0.04 in [4], 0.02 in [5] and 0.05 in data set [6]. In addition, the pKa in [8] was 7.5.

`NCCC(=O)NCCC(=O)Nc1c2ccccc2nc2ccccc12`: binding in [1] was put at a Kd of 4 µM. Further, the IC50 turned out to be 60.1 µM in [2]; 20.9 µM in data set [9]; 40.9 µM in [10]; 21.6 µM in data set [11]; 17.8 µM in data set [12]; 1800 µM in data set [7]. For the same molecule, the selectivity ratio in data set [3] is 3.4; in data set [4], 1.5; in data set [5], 2.9; in data set [6] it was 2.8. Also, the pKa in data set [8] came to 4.53.

Molecule `NCCCCCCNc1c2ccccc2nc2ccccc12` gave a dissociation constant (Kd) in data set [1] of 4.6 µM. Moreover, the 50% inhibitory concentration (IC50) in data set [2] came out at 0.79 µM; in data set [9], 0.6 µM; in data set [10] it was 1.13 µM; in [11] it was 0.43 µM; in data set [12] it was 0.36 µM; in data set [7], 300 µM. Also, the selectivity ratio came to 2.2 in [3], 0.7 in data set [4], 1.3 in data set [5] and 1.8 in data set [6]. Moreover, the pKa in data set [8] is 9.86.

In data set [1], `COc1ccc2nc3cc(Cl)ccc3c(NCCN)c2c1` had a dissociation constant Kd of 4.2 µM. Further, the IC50 in data set [2] was 2.07 µM; in data set [9] it was 0.25 µM; in data set [10], 0.042 µM; in data set [11], 0.28 µM; in data set [12], 0.33 µM; in data set [7], 4600 µM. In addition, the selectivity ratio in data set [3] was 6; in [4], 50; in data set [5], 8; in data set [6] it was 7. This molecule returned a pKa in data set [8] of 7.94.

Regarding `NCCCCCCCC(=O)Nc1c2ccccc2nc2ccccc12`, the IC50 in data set [2] came out at 52.9 µM; in data set [9], 50 µM; in data set [10], 41.9 µM; in data set [11], 26.7 µM; in data set [12] it was 28.6 µM; in [7] it was 1100 µM. In addition, the selectivity ratio in data set [3] worked out at 1.8; in [4], 1.3; in [5], 1.1; in [6], 2. This molecule also showed a pKa in data set [8] of 4.59.

In data set [1], `COc1ccc2nc3cc(Cl)ccc3c(NCCCCCCNc3c4ccc(Cl)cc4nc4ccc(OC)cc34)c2c1` had a Kd of 20 µM. The IC50 worked out at 0.05 µM in data set [2]; 4.55 µM in [9]; 3.39 µM in data set [10]; 1.11 µM in [11]; 1.01 µM in [12]; 1300 µM in data set [7]. Also, the selectivity ratio in data set [3] turned out to be 0.05; in data set [5], 0.01; in [6], 0.045. In data set [8], the pKa was 8.23.

In turn, `CCN(CC)CCCC(C)Nc1ccnc2cc(Cl)ccc12` (stereo not drawn) [CHLOROQUINE] displayed a Kd in data set [1] of 5.4 µM. Besides, the IC50 in data set [2] was 22.5 µM; in data set [7], 900 µM.
